# Shown are actives, neighbours in structure and some others; about 2.8% of the full set was active somewhere.
# PAFAH2 inh = inhibitors of human PAFAH2; inhibition, % at 3.39 µM; Q99487; recombinant PAFAH2, FP-rhodamine activity probe, fluorescence polarization; AID 492956; 340,000 compounds, 0.99% hits;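 active = inhibition above the mean over all tested compounds plus 3 SD, cut at about 30% in these data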;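 note: inhibitors block probe labeling of enzyme so polarization drops; 0% = enzyme with DMSO and 100% = wells lacking PAFAH2 protein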
# pPAFAH inh = inhibitors of human plasma PAF acetylhydrolase (pPAFAH); Q13093; recombinant pPAFAH, FP-rhodamine probe fluorescence polarization; inhibition, % at 3.39 µM; 330,000 compounds, 1.5% hits; AID 463082;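 active = inhibition above the mean inhibition across the screen plus 3 SD, cut at about 25% in these data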;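 note: inhibitors block binding of the rhodamine activity-based probe so polarization drops; 0% = enzyme with DMSO and 100% = wells lacking pPAFAH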
# Target sequence (Q13093 whole entry, looked up): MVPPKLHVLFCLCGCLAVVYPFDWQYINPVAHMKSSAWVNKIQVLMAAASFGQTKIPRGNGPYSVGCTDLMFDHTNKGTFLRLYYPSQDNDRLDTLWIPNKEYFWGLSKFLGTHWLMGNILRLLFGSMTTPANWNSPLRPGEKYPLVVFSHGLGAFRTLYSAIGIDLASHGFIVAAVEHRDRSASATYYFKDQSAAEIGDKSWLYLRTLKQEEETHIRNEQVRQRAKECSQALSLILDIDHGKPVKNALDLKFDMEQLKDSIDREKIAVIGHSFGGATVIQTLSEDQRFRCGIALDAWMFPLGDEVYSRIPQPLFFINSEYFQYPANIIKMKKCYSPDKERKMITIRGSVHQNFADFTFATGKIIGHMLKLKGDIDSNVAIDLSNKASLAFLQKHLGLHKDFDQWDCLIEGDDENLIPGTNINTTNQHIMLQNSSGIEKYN
# mABHD4 FP = inhibitors of mouse ABHD4 | Q8VD66 | purified mABHD4, FP-Rh probe fluorescence polarization | inhibition, % at 8.92 µM | 370,000 compounds, 0.54% hits | AID 720543;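 active = inhibition exceeding the mean over every tested compound plus 3 SD, cut at about 30% in these data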;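 note: 0% = plate median of compound wells and 100% = S159A mutant with DMSO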
#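 System: mouse ABHD4 enzyme, wild type / Medium: HEPES pH 7.0, NaCl, Pluronic buffer / Reagent: FP-Rh activity-based fluorescent probe / Control set: S159A mutant high control, sample median low control / Detection: fluorescence polarization with parallel and perpendicular emission, 525/598 nm / Schedule: 45 min + 60 min at 25 °C / Compound dosing: 8.92 µM, single dose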
# HTRA1 inhibitor = HTRA1 (human) protease inhibition. Q92743. recombinant HTRA1, FP-rhodamine activity-based probe, fluorescence polarization. inhibition, % at 5.96 µM. 340,000 compounds, 0.5% hits. AID 504803; in the data active = inhibition above about 36%;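 note: 0% = enzyme with DMSO and 100% = wells lacking enzyme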
# PAFAH1B3 FP inh = inhibitors of human PAFAH1B3. recombinant PAFAH1B3, FP-rhodamine probe, fluorescence polarization. Q15102. 340,000 compounds, 0.28% hits. inhibition, % at 3.39 µM;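 active = inhibition above the screen-wide average of all tested compounds plus 3 SD, cut at about 25% in these data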;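 note: 0% = enzyme with DMSO only and 100% = wells lacking PAFAH1B3 protein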
# PAFAH1B2 inh = blocks human PAF acetylhydrolase 1b catalytic subunit 2; 340,000 compounds, 1.2% hits; recombinant PAFAH1B2, FP-rhodamine activity probe, fluorescence polarization; P68402; inhibition, % at 3.39 µM;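 active = inhibition above the mean of all tested compounds plus 3 SD, cut at about 24% in these data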;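 note: 0% = enzyme with DMSO and 100% = wells lacking PAFAH1B2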
# Target sequence (P68402 whole entry, looked up): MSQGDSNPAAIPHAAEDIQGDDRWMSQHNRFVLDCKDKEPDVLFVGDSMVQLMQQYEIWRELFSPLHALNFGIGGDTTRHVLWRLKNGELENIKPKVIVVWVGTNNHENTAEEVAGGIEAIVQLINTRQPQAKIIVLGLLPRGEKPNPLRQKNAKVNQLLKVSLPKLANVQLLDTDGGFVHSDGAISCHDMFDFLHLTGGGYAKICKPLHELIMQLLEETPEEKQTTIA
# pPAFAH FP conf = pPAFAH (human) inhibition, confirmed; shares compounds with pPAFAH inh; recombinant pPAFAH, FP-Rh probe fluorescence polarization; inhibition, % at 3.39 µM; 2,300 compounds, 72% hits;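 active = mean inhibition of the triplicate above the hit cutoff set for the earlier primary screen, cut at about 25% in these data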;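 note: 0% = enzyme with DMSO and 100% = wells lacking pPAFAH enzyme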
# * hit, by the source's call; nt = no result shown; ! = not confirmed by another sample.
SMILES,PAFAH2 inh,pPAFAH inh,mABHD4 FP,HTRA1 inhibitor,PAFAH1B3 FP inh,PAFAH1B2 inh,pPAFAH FP conf
CCN(C(=O)[C@@H](C)[C@@H](O)c1ccc2ccccc2c1)c1ccccc1,nt,nt,-3,nt,nt,nt,nt
CCS(=O)(=O)c1ccc(O)c(NC(=O)c2ccc(S(=O)(=O)N3CCCCCC3)cc2)c1,13,28*,-4,0,11,10,nt
O=C(N/N=C/c1ccccc1)c1ccc(-c2ccccc2)cc1,-10,69*,-2,-9,0,0,6
COc1ccc(Cn2ccc3ccc(-c4ccc5ccn(Cc6ccccc6)c5c4)cc32)cc1,nt,nt,4,nt,nt,nt,nt
Cc1[nH]n(-c2nc(-c3ccccc3F)cc(=O)[nH]2)c(=O)c1CCO,3,41*,4,-3,-3,2,6
C[C@@H]1COc2cc(Br)ccc2S(=O)(=O)N1Cc1cn(Cc2ccc(C(F)(F)F)cc2)nn1,nt,nt,-1,nt,nt,nt,nt
Cc1ccccc1-c1nc2ccccc2c(=O)o1,nt,nt,4,-37,nt,nt,nt
Cc1ccccc1-n1c(SCC(=O)N2CCOCC2)nc(O)cc1=O,5,39*,0,-6,2,0,8
COc1ccc(N(CC(=O)Nc2cc(C)ccc2OC)S(=O)(=O)c2c(C)noc2C)cc1,1,45*,-4,-7,4,0,8
O=c1cc(-c2ccccc2)nc2c(-c3ccccc3)c(C(F)(F)F)[nH]n12,nt,45*,-28,nt,nt,nt,54*
CCC(C)N(C(=O)CSc1nnc(-c2cc(OC)c(OC)c(OC)c2)o1)C(C)CC (stereo not drawn),nt,nt,-3,nt,nt,nt,nt
Cc1oc(-c2ccc(F)cc2)cc1-c1nn2c(-c3ccoc3C)nnc2s1,16,35*,14,10,6,0,17
NC(=S)NN=Cc1ccc(-c2ccc(S(=O)(=O)Nc3ncccn3)cc2)o1,34*,40*,19,7,31*,10,19
CC1CCCC(NC(=O)c2cccc(S(=O)(=O)NCc3ccccc3)c2)C1C (stereo not drawn),1,3,-4,-17,0,30*,nt
O=C(O)CN1CCN(Cc2ccccc2F)C1=O,3,58*,2,0,5,1,2
Cc1ccc(S(=O)(=O)Oc2ccccc2/C=N/NC(=O)c2nn(C)cc2[N+](=O)[O-])cc1,5,7,-2,4,5,7,nt
Nc1cc(C(=O)O)c(N)c2c1C(=O)c1ccccc1C2=O,66*,74*,nt,82*,73*,56*,54*
CCN(CC)c1nc(N)c2c(N)n(-c3ccccc3C)c(=S)c(C#N)c2c1C#N,43*,47*,11,33,12,25*,31*
Cc1cc(C(C#N)c2ccc(Cl)cc2)c(Cl)cc1NC(=O)c1cc(I)cc(I)c1O (stereo not drawn),13,47*,5,-25,11,11,41*
CCCCCCCCCCCCN1[C@@H](CC(=O)OC)c2cc(C(F)(F)F)ccc2S1(=O)=O,-3,8,4,-7,-4,4,nt
Cc1nnc(NC(=O)c2sc3nc(-c4cccs4)cc(C(F)(F)F)c3c2N)s1,15,70*,9,-2,11,2,73*
CCCCOCCCNC(=O)C[C@H]1C[C@@]2(C(=O)OC)C(=C[C@H](C3CCCC3)O[C@@H]2C)N(Cc2ccco2)C1=O,nt,nt,-1,nt,nt,nt,nt
CCCCOC(=O)c1ccc(NC(C)=O)cc1,-3,-5,0,-1,9,-4,nt
COC(=O)[C@]12C[C@H](CC(=O)NCCc3ccccc3OC)C(=O)N(Cc3cccc4ccccc34)C1=C[C@H](C(C)C)O[C@@H]2C1CC1,nt,nt,-16,nt,nt,nt,nt
O=c1[nH][nH]cc1C=Nc1ccccc1O,2,3,1,1,6,4,nt
SMILES,PAFAH2 inh,pPAFAH inh,mABHD4 FP,HTRA1 inhibitor,PAFAH1B3 FP inh,PAFAH1B2 inh,pPAFAH FP conf
O=S(=O)(c1cc(O)ccc1O)c1cccc2c(S(=O)(=O)c3cc(O)ccc3O)cccc12,15,41*,-10,5,22,23,29*
COc1ccc(CC(/C=C/c2ccc(F)cc2)c2ccccc2)cc1 (stereo not drawn),nt,nt,-4,nt,nt,nt,nt
Cc1ccc(SCc2[nH]nc3c2C2(CCSCC2)C(C#N)=C(N)O3)cc1,1,2,14,-5,-6,38*,nt
COc1cc2c(cc1OC)C(c1ccccc1C)CC(=O)N2 (stereo not drawn),1,67*,-4,10,6,3,3
Cc1cc(NC(=O)Cc2cccs2)no1,35*,54*,4,1,10,2,12
O=C(N/N=C/C(Br)=C/c1ccccc1)NC1CCCCC1,-4,25,-13,-43,9,-4,nt
C/C(=N\OCc1nc2ccccc2c(=O)n1/N=C/c1cc(C)cc([N+](=O)[O-])c1O)c1ccccc1,2,46*,8,0,4,0,4
N#Cc1ccc(Nc2nc(-c3ccc(O)cc3O)cs2)cc1C(F)(F)F,9,35*,nt,27,26*,11,27*
COc1cc(C(=O)NC2CCCCN(Cc3cccc(C(F)(F)F)c3)C2=O)cc(OC)c1OC (stereo not drawn),nt,nt,-5,nt,nt,nt,nt
O=S(=O)(Nc1ccc(-c2ccccc2)cc1)c1ccccc1,-1,nt,-16,-39,-7,1,nt
COc1ccc(C(=O)NCCS(=O)(=O)NCc2ccc3c(c2)OCO3)cc1,11,39*,-3,3,3,2,-3
COc1ccc(S(=O)(=O)N2CCN(CCOc3ccc(Br)cc3)CC2)cc1OC,6,1,-21,1,12,3,nt
O=C(O)CCCCCn1c(SCC(=O)N2CCCC2)nc2ccsc2c1=O,3,4,-2,3,0,4,nt
COC(=O)C1CCN(C(=O)c2cc(-c3ccco3)nc3ccccc23)CC1,20,45*,22,22,11,4,21
C[C@H]1COc2cc(Br)ccc2S(=O)(=O)N1Cc1cn(Cc2ccc(Cl)cc2)nn1,nt,nt,1,nt,nt,nt,nt
C=Cc1ccc(C(=O)N(Cc2ccc(F)cc2)C(C(=O)N(C)C2CCCC2)c2ccc(OC)c(OC)c2)cc1 (stereo not drawn),nt,nt,-6,nt,nt,nt,nt
O=C(CSCc1n[nH]c(=O)[nH]1)NCCOc1cccc(Oc2ccccc2)c1,0,36*,-6,7,7,7,7
NC(=O)C1=CN([C@@H]2O[C@H](COP(=O)(O)OP(=O)(O)OC[C@H]3O[C@@H](n4cnc5c(N)ncnc54)[C@H](O)[C@@H]3O)[C@@H](O)[C@H]2O)C=CC1,nt,nt,15,nt,nt,nt,nt
Cn1cccc1/C=N/N1CCN(Cc2ccccc2)CC1,1,4,4,4,5,8,nt
CCN(CC)c1nc(N)c2c(N)nc3c(c2c1C#N)CC(c1ccccc1)O3 (stereo not drawn),18,20,8,-2,5,7,nt
CN(C)S(=O)(=O)c1cc(NC(=O)COC(=O)CC2CC3CCC2C3)ccc1Cl (stereo not drawn),77*,26*,-2,-28,1,6,nt
COc1cc([N+](=O)[O-])ccc1-c1ccc(/C=N/NC(=O)OC(C)(C)C)o1,-4,3,2,0,4,-1,nt

# Screening data deposited in PubChem by The Scripps Research Institute Molecular Screening Center.
